ChEMBL document CHEMBL3526049 (Drug Metab Dispos, 2012)

Key:
[1] = Volume of distribution at steady state in MRP2 knockout Sprague-Dawley rat at 1 mg/kg, iv by LC-MS/MS analysis; format: ADME, organism-based; parameters: dose 1 mg/kg, route intravenous; conditions: in vivo, read-out: Vdss
Procedure, shortened: (§1)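 Male Sprague-Dawley rats (knockout or wild type matched for age and weight), femoral artery and vein cannulated, at least 2 days recovery. Crossover design: IV bolus 1 mg/kg on day 0 (saline with 0.2 M equivalents HCl), oral gavage 10 mg/kg on day 3 (water with 0.2 M equivalents HCl). Arterial plasma sampled to 24 h (Mdr1a oral arm to 4 h). Analysed by LC-MS/MS and noncompartmental analysis.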

[2] = Oral bioavailability in MDR1A knockout Sprague-Dawley rat at 10 mg/kg by LC-MS/MS analysis; format: ADME, organism-based; conditions: in vivo; procedure, shortened: as §1
[3] = test system: Rattus norvegicus; experiment: Toxicity in MDR1A knockout Sprague-Dawley rat assessed as lethargic behavior at 1 mg/kg, iv; format: organism-based; parameters: dose 1 mg/kg, route intravenous; conditions: in vivo
[4] = test system: Rattus norvegicus; experiment: Toxicity in MDR1A knockout Sprague-Dawley rat assessed as hypoactive behavior at 10 mg/kg, po after 1 to 2 hrs; format: organism-based; parameters: dose 10 mg/kg, route oral; conditions: in vivo
Procedure, shortened: (§2)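 Independent veterinary staff recorded clinical central signs. After oral dosing, animals were observed 1–2 h post-dose and again at 4 h, when sampling stopped and the animals were discontinued.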

[5] = test system: Rattus norvegicus; experiment: Toxicity in MDR1A knockout Sprague-Dawley rat assessed as eye protrusion at 10 mg/kg, po after 1 to 2 hrs; format: organism-based; parameters: dose 10 mg/kg, route oral; conditions: in vivo; procedure, shortened: as §2
[6] = test system: Rattus norvegicus; experiment: Toxicity in MDR1A knockout Sprague-Dawley rat assessed as lacrimation at 10 mg/kg, po after 1 to 2 hrs; format: organism-based; parameters: dose 10 mg/kg, route oral; conditions: in vivo; procedure, shortened: as §2
[7] = test system: Rattus norvegicus; experiment: Toxicity in MDR1A knockout Sprague-Dawley rat assessed as shallow breathing at 10 mg/kg, po after 1 to 2 hrs; format: organism-based; parameters: dose 10 mg/kg, route oral; conditions: in vivo; procedure, shortened: as §2
[8] = test system: Rattus norvegicus; experiment: Toxicity in MDR1A knockout Sprague-Dawley rat assessed as mortality at 10 mg/kg, po after 4 hrs; format: organism-based; parameters: dose 10 mg/kg, route oral; conditions: in vivo; procedure, shortened: as §2
[9] = test system: Rattus norvegicus; experiment: Toxicity in MDR1A knockout Sprague-Dawley rat assessed as stupor at 10 mg/kg, po after 4 hrs; format: organism-based; parameters: dose 10 mg/kg, route oral; conditions: in vivo; procedure, shortened: as §2
[10] = Volume of distribution at steady state in MDR1A knockout Sprague-Dawley rat at 1 mg/kg, iv by LC-MS/MS analysis; format: ADME, organism-based; parameters: dose 1 mg/kg, route intravenous; conditions: in vivo, read-out: Vdss; procedure, shortened: as §1
[11] = Volume of distribution at steady state in wild-type Sprague-Dawley rat at 1 mg/kg, iv by LC-MS/MS analysis; format: ADME, organism-based; parameters: dose 1 mg/kg, route intravenous; conditions: in vivo, read-out: Vdss; procedure, shortened: as §1
[12] = Volume of distribution at steady state in BCRP knockout Sprague-Dawley rat at 1 mg/kg, iv by LC-MS/MS analysis; format: ADME, organism-based; parameters: dose 1 mg/kg, route intravenous; conditions: in vivo, read-out: Vdss; procedure, shortened: as §1
[13] = AUC (infinity) in wild-type Sprague-Dawley rat at 1 mg/kg, iv by LC-MS/MS analysis; format: ADME, organism-based; parameters: time infinity, dose 1 mg/kg, route intravenous; conditions: plasma
[14] = AUC (infinity) in MDR1A knockout Sprague-Dawley rat at 1 mg/kg, iv by LC-MS/MS analysis; format: ADME, organism-based; parameters: time infinity, dose 1 mg/kg, route intravenous; conditions: plasma
[15] = AUC (infinity) in BCRP knockout Sprague-Dawley rat at 1 mg/kg, iv by LC-MS/MS analysis; format: ADME, organism-based; parameters: time infinity, dose 1 mg/kg, route intravenous; conditions: plasma
[16] = AUC (infinity) in MRP2 knockout Sprague-Dawley rat at 1 mg/kg, iv by LC-MS/MS analysis; format: ADME, organism-based, Plasma; parameters: time infinity, dose 1 mg/kg, route intravenous; conditions: Sprague-Dawley, plasma
[17] = Half life in wild-type Sprague-Dawley rat at 1 mg/kg, iv by LC-MS/MS analysis; format: ADME, organism-based; parameters: dose 1 mg/kg, route intravenous; conditions: in vivo; procedure, shortened: as §1
[18] = Half life in MDR1A knockout Sprague-Dawley rat at 1 mg/kg, iv by LC-MS/MS analysis; format: ADME, organism-based; parameters: dose 1 mg/kg, route intravenous; conditions: in vivo; procedure, shortened: as §1
[19] = Half life in BCRP knockout Sprague-Dawley rat at 1 mg/kg, iv by LC-MS/MS analysis; format: ADME, organism-based; parameters: dose 1 mg/kg, route intravenous; conditions: in vivo; procedure, shortened: as §1
[20] = Half life in MRP2 knockout Sprague-Dawley rat at 1 mg/kg, iv by LC-MS/MS analysis; format: ADME, organism-based; parameters: dose 1 mg/kg, route intravenous; conditions: in vivo
Procedure, shortened: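 Male Sprague-Dawley rats (knockout or wild type matched for age and weight), femoral artery and vein cannulated, at least 2 days recovery. Crossover design: IV bolus 1 mg/kg on day 0 (saline with 0.2 M equivalents HCl), oral gavage 10 mg/kg on day 3 (water with 0.2 M equivalents HCl). Analysed by LC-MS/MS and noncompartmental analysis.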

[21] = Cmax in wild-type Sprague-Dawley rat at 10 mg/kg, po by LC-MS/MS analysis; format: ADME, organism-based; parameters: dose 10 mg/kg, route oral; conditions: in vivo; procedure, shortened: as §1
[22] = Cmax in MDR1A knockout Sprague-Dawley rat at 10 mg/kg, po by LC-MS/MS analysis; format: ADME, organism-based; parameters: dose 10 mg/kg, route oral; conditions: in vivo; procedure, shortened: as §1
[23] = Cmax in BCRP knockout Sprague-Dawley rat at 10 mg/kg, po by LC-MS/MS analysis; format: ADME, organism-based; parameters: dose 10 mg/kg, route oral; conditions: in vivo; procedure, shortened: as §1
[24] = Cmax in MRP2 knockout Sprague-Dawley rat at 10 mg/kg, po by LC-MS/MS analysis; format: ADME, organism-based; parameters: dose 10 mg/kg, route oral; conditions: in vivo; procedure, shortened: as §1
[25] = Tmax in wild-type Sprague-Dawley rat at 10 mg/kg, po by LC-MS/MS analysis; format: ADME, organism-based; parameters: dose 10 mg/kg, route oral; conditions: in vivo; procedure, shortened: as §1
[26] = Tmax in MDR1A knockout Sprague-Dawley rat at 10 mg/kg, po by LC-MS/MS analysis; format: ADME, organism-based; parameters: dose 10 mg/kg, route oral; conditions: in vivo; procedure, shortened: as §1
[27] = Tmax in BCRP knockout Sprague-Dawley rat at 10 mg/kg, po by LC-MS/MS analysis; format: ADME, organism-based; parameters: dose 10 mg/kg, route oral; conditions: in vivo; procedure, shortened: as §1
[28] = Tmax in MRP2 knockout Sprague-Dawley rat at 10 mg/kg, po by LC-MS/MS analysis; format: ADME, organism-based; parameters: dose 10 mg/kg, route oral; conditions: in vivo; procedure, shortened: as §1
[29] = Half life in wild-type Sprague-Dawley rat at 10 mg/kg, po by LC-MS/MS analysis; format: ADME, organism-based; parameters: dose 10 mg/kg, route oral; conditions: in vivo; procedure, shortened: as §1
[30] = Half life in BCRP knockout Sprague-Dawley rat at 10 mg/kg, po by LC-MS/MS analysis; format: ADME, organism-based; parameters: dose 10 mg/kg, route oral; conditions: in vivo; procedure, shortened: as §1
[31] = Half life in MRP2 knockout Sprague-Dawley rat at 10 mg/kg, po by LC-MS/MS analysis; format: ADME, organism-based; parameters: dose 10 mg/kg, route oral; conditions: in vivo; procedure, shortened: as §1
[32] = Oral bioavailability in wild-type Sprague-Dawley rat at 10 mg/kg by LC-MS/MS analysis; format: ADME, organism-based; conditions: in vivo; procedure, shortened: as §1
[33] = Oral bioavailability in BCRP knockout Sprague-Dawley rat at 10 mg/kg by LC-MS/MS analysis; format: ADME, organism-based; conditions: in vivo; procedure, shortened: as §1
[34] = Oral bioavailability in MRP2 knockout Sprague-Dawley rat at 10 mg/kg by LC-MS/MS analysis; format: ADME, organism-based; conditions: in vivo; procedure, shortened: as §1
[35] = in vivo; conditions: Sprague-Dawley, rat, po, 10 mg/kg
[36] = in vivo; conditions: Sprague-Dawley, rat, po, 10 mg/kg; remark: listed apart in the source
[37] = in vivo; conditions: Sprague-Dawley, rat, plasma, po, 10 mg/kg
[38] = in vivo; conditions: Sprague-Dawley, rat, plasma, po, 10 mg/kg; remark: listed apart in the source
[39] = in vivo; conditions: Sprague-Dawley, rat, plasma, po, 10 mg/kg; remark: listed apart in the source

## CN(C)C(=O)C(CCN1CCC(O)(c2ccc(Cl)cc2)CC1)(c1ccccc1)c1ccccc1 [LOPERAMIDE]
[1]
  Vd: 21.2 L/kg
[2]
  bioavailability: 34%
[3]
  Activity: Toxic
[4]
  Activity: Toxic
[5]
  Activity: Toxic
[6]
  Activity: Toxic
[7]
  Activity: Toxic
[8]
  Activity: Toxic
[9]
  Activity: Toxic
[10]
  Vd: 7.9 L/kg
[11]
  Vd: 9 L/kg
[12]
  Vd: 11.5 L/kg
[13]
  AUC(0-inf): 131 ng·h/mL
[14]
  AUC(0-inf): 243 ng·h/mL
[15]
  AUC(0-inf): 161 ng·h/mL
[16]
  AUC(0-inf): 122 ng·h/mL
[17]
  half-life: 1 h
[18]
  half-life: 1.5 h
[19]
  half-life: 1.5 h
[20]
  half-life: 1.1 h
[21]
  Cmax: 90 ng/mL
[22]
  Cmax: 226 ng/mL
[23]
  Cmax: 69 ng/mL
[24]
  Cmax: 60 ng/mL
[25]
  Tmax: 0.3 h
[26]
  Tmax: 0.8 h
[27]
  Tmax: 0.7 h
[28]
  Tmax: 0.4 h
[29]
  half-life: 13 h
[30]
  half-life: 15 h
[31]
  half-life: 13 h
[32]
  bioavailability: 16%
[33]
  bioavailability: 40%
[34]
  bioavailability: 60%
[35]
  AUC(0-t) at 4 h: 651 ng·h/mL
[36]
  AUC(0-t) at 4 h: 184 ng·h/mL
[37]
  AUC(0-inf): 806 ng·h/mL
[38]
  AUC(0-inf): 980 ng·h/mL
[39]
  AUC(0-inf): 1020 ng·h/mL
